The values that follow come from ChEMBL document CHEMBL5104184, “Chemical Toolkit for PARK7: Potent, Selective, and High-Throughput” (J Med Chem, 2022).

Active and inactive are the calls of the source. The rule behind the calls is not given here.

Assay [1] has as its target T1, Parkinson disease protein 7 (Homo sapiens) (UniProt Q99497).
T1 sequence (whole entry): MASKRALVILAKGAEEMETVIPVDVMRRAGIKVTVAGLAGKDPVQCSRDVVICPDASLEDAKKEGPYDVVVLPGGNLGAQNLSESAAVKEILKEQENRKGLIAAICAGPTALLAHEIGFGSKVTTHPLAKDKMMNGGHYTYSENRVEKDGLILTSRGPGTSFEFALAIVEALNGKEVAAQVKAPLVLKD
The assay can be described thus: Binding affinity to PARK7 in human HEK293T cells at 0.5 uM incubated for 1 hr by fluorescence scanning based analysis. It is filed as cell-based.

The target of assay [2] is T1, Parkinson disease protein 7 (Homo sapiens). The assay can be described thus: Binding affinity to PARK7 in human HEK293T cells at 1 uM incubated for 1 hr by fluorescence scanning based analysis. It is filed as cell-based.
The target is the same in assay [3]. The assay can be described thus: Binding affinity to PARK7 in human HEK293T cells at 0.5 to 1 uM incubated for 1 hr by western blot analysis. It is filed as cell-based. The note with it: dose 0.5-1 µM. (In western blotting, separated proteins are transferred to a membrane and probed.)
For assay [4] the target is unchanged. The assay can be described thus: Binding affinity to N-terminal GST-tagged human recombinant PARK7 expressed in Escherichia coli BL21(DE3)Rosetta2 cells at 1 uM measured after 1 hr by fluorescence scanning analysis. Put shortly:
(§1)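 Purified recombinant PARK7 (GST-tagged in E. coli BL21(DE3) Rosetta2, tag removed by 3C protease, then gel filtration), 1 μM final. Incubated with probe at 0, 0.1, 0.5, 1, 2, 5 or 10 μM for 1 h at 37 °C in 50 mM Tris-HCl, 150 mM NaCl, 2 mM TCEP, pH 7.5. Stopped with LDS sample buffer, run on SDS-PAGE, read by fluorescence scan, then Coomassie stain.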

The target is the same in assay [5]. The assay can be described thus: Binding affinity to N-terminal GST-tagged human recombinant PARK7 expressed in Escherichia coli BL21(DE3)Rosetta2 cells at 1 uM measured after 1 hr by coomassie staining based analysis. The gist of the method:
as §1

The target is the same in assay [6]. The assay can be described thus: Binding affinity to PARK7 in UCHL1 knockdown human HEK293T cells at 1 uM incubated for 1 hr by fluorescence scanning based analysis. It is filed as cell-based. Put shortly: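 HEK293T cells were siRNA-transfected with Dharmafect 1 and cultured 3 days, then lysed in Triton X-100/TCEP Tris buffer (pH 7.5) with protease inhibitors. Lysate labelled with probe at 1 μM final for 1 h at 37 °C. Read by SDS-PAGE Cy5 fluorescence scan (635/655 nm), then immunoblot for UCHL1/PARK7 with actin as loading control.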

Assay [7] has the same target. The assay can be described thus: Binding affinity to N-terminal GST-tagged human recombinant PARK7 expressed in Escherichia coli BL21(DE3)Rosetta2 cells at 2 uM measured after 1 hr by fluorescence scanning analysis. The gist of the method: as §1
The target is the same in assay [8]. The assay can be described thus: Binding affinity to N-terminal GST-tagged human recombinant PARK7 expressed in Escherichia coli BL21(DE3)Rosetta2 cells at 2 uM measured after 1 hr by coomassie staining based analysis. The gist of the method: as §1
For assay [9], the target named is Ubiquitin carboxyl-terminal hydrolase isozyme L1 (Homo sapiens) (UniProt P09936). The assay can be described thus: Inhibition of UCHL1 in human HEK293T cells assessed as reduction in Rho-Ub-PA-labelled UCHL1 band intensity at 5 uM incubated for 1 hr followed by incubation with Rho-Ub-PA for 30 mins by fluorescence scanning based analysis. It is filed as cell-based. Conditions: time 90.0 min.
Ubiquitin carboxyl-terminal hydrolase isozyme L1 (Homo sapiens), sequence (P09936 whole entry, looked up): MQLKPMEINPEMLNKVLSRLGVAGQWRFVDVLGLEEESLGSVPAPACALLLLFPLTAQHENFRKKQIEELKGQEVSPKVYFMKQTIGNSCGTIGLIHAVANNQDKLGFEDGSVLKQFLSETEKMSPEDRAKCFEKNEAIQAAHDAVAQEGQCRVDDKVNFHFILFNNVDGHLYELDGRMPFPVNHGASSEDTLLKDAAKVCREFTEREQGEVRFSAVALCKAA

Assay [10] shares this target. The assay can be described thus: Inhibition of UCHL1 (unknown origin) using SRK59 as fluorescent probe at 2 uM preincubated for 1 hr followed by SRK59 addition for 30 mins by Gel-based competition assay. Conditions: time 90.0 min. Put shortly: (§2)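 Recombinant PARK7 and UCHL1 (1 μM each, mixed) or PARK7 alone, in 50 mM Tris-HCl, 150 mM NaCl, 2 mM TCEP, pH 7.5. Treated with compound at 2 μM or a serial dilution for 1 h at 37 °C. Then 8RK59 probe (2 μM final) added for 30 min at 37 °C. Run on SDS-PAGE; remaining labelling read by fluorescence scan.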

The target in assay [11] is T1, Parkinson disease protein 7 (Homo sapiens). The assay can be described thus: Inhibition of N-terminal GST-tagged human recombinant PARK7 expressed in Escherichia coli BL21(DE3)Rosetta2 cells using SRK59 as fluorescent probe at 2 uM preincubated for 1 hr followed by SRK59 addition for 30 mins by Gel-based competition assay. Conditions: time 90.0 min. Put shortly: as §2

Assay [12] shares this target. The assay can be described thus: Inhibition of PARK7 in human HEK293T cells assessed as reduction in JQ-92 labelled PARK7 band intensity at 1 uM incubated for 1 hr followed by incubation with JQ-92 for 30 mins by fluorescence scanning based analysis. It is filed as cell-based. The note with it: time 90.0 min.
Assay [13] has the same target. The assay can be described thus: Inhibition of PARK7 in human HEK293T cells assessed as reduction in JQ-92 labelled PARK7 band intensity at 0.1 to 50 uM incubated for 1 hr followed by incubation with JQ-92 for 30 mins by fluorescence scanning based analysis. It is filed as cell-based. Conditions: dose 0.1-50 µM, time 90.0 min.
The target is the same in assay [14]. The assay can be described thus: Inhibition of N-terminal GST-tagged human recombinant PARK7 expressed in Escherichia coli BL21(DE3)Rosetta2 cells using DiFMUAc as substrate at 12.5 to 100 uM preincubated with enzyme for 1 hr followed by substrate addition and measured for 1 hr by DiFMUAc assay based fluorescence analysis. The note with it: dose 12.5-100 µM, time 2.0 hrs. The gist of the method: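 PARK7 GST fusion was expressed in E. coli BL21(DE3) Rosetta2, purified on glutathione beads, cut with 3C protease and polished by SEC. Enzyme at 0.1 μM final in PBS was preincubated with compound at 100, 37.5 or 12.5 μM final. DiFMUAc was then added at 300 μM final, and fluorescence (ex/em 350/450 nm) was monitored for 1 h. Run in triplicate.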

Assay [15] has the same target. The assay can be described thus: Inhibition of N-terminal GST-tagged human recombinant PARK7 expressed in Escherichia coli BL21(DE3)Rosetta2 cells using SRK59 as fluorescent probe at 1 to 2 uM preincubated for 1 hr followed by SRK59 addition for 30 mins by Gel-based competition assay. The note with it: dose 1-2 µM, time 90.0 min. The gist of the method: as §2
For assay [16] the target is unchanged. The assay can be described thus: Inhibition of N-terminal GST-tagged human recombinant PARK7 expressed in Escherichia coli BL21(DE3)Rosetta2 cells using SRK59 as fluorescent probe at 0.5 uM preincubated for 1 hr followed by SRK59 addition for 30 mins by Gel-based competition assay. Conditions: time 90.0 min. The gist of the method: as §2
Assay [17] deals with Ubiquitin carboxyl-terminal hydrolase isozyme L1 (Homo sapiens) (UniProt P09936). The assay can be described thus: Inhibition of UCHL1 (unknown origin) using SRK59 as fluorescent probe at 20 uM preincubated for 1 hr followed by SRK59 addition for 30 mins by Gel-based competition assay. The note with it: time 90.0 min. Put shortly: as §2
Assay [18] addresses T1, Parkinson disease protein 7 (Homo sapiens). The assay can be described thus: Inhibition of PARK7 in human HEK293T cells assessed as reduction in JQ-92 labelled PARK7 band intensity incubated for 1 hr followed by incubation with JQ-92 for 30 mins by fluorescence scanning based analysis. Conditions: dose 0.1-20 µM, time 90.0 min, DDE = dose-dependent effect. It is filed as cell-based.

For assay [19] the target is unchanged. The assay can be described thus: Binding affinity to N-terminal GST-tagged human recombinant PARK7 expressed in Escherichia coli BL21(DE3)Rosetta2 cells at 5 uM measured after 1 hr by coomassie staining based analysis. The gist of the method: as §1
Assay [20] has the same target. The assay can be described thus: Binding affinity to N-terminal GST-tagged human recombinant PARK7 expressed in Escherichia coli BL21(DE3)Rosetta2 cells at 5 uM measured after 1 hr by fluorescence scanning analysis. The gist of the method:
as §1

For the molecule `CC[N+]1=C(/C=C/C=C/C=C2/N(CCCCCC(=O)NCCCc3cn(CC(=O)N4CCc5nc(NC(=O)[C@@H]6CCN(C#N)C6)sc5C4)nn3)c3ccc(S(=O)(=O)O)cc3C2(C)C)C(C)(C)c2cc(S(=O)(=O)[O-])ccc21`, the outcome in [1], in [2], in assay [3], in [4], in assay [5] and in [6] was Active. The result in assay [7] and in [8] was Active.

Regarding `N#CN1CC[C@@H](C(=O)Nc2nc3c(s2)CN(C(=O)Cn2cc(CCCNC(=O)c4ccc(-c5c6ccc(=N)cc-6oc6cc(N)ccc56)c(C(=O)O)c4)nn2)CC3)C1`, the result in assay [4] and in assay [5] was Active.

Broadly, the inhibition is how much of the control response was suppressed. As for `N#CN1CC[C@H](C(=O)Nc2ncc(N3CCOCC3)s2)C1`, the inhibition entry in [9] is “Active”.

Regarding `CN1C(=O)CC(C(=O)N2CCc3nc(NC(=O)[C@H]4CCN(C#N)C4)sc3C2)[C@@H]1c1cccnc1` (stereo partly drawn), in assay [10], the inhibition is 100%. The inhibition entry in assay [11] is “Active”.

Consider `N#CN1CC[C@H](C(=O)Nc2nc3c(s2)CN(C(=O)CCCCBr)CC3)C1`, for which the inhibition in assay [10] was 100%. In [11], the inhibition result was “Active”.

In the case of `N#CN1CC[C@H](C(=O)Nc2nc3c(s2)CN(C(=O)CN=[N+]=[N-])CC3)C1`, the inhibition result in [10] and in [9] was “Active” in each case.

In assay [10], `N#CN1CC[C@H](C(=O)Nc2nc3c(s2)CN(C(=O)Cc2ccncc2)CC3)C1` displayed an inhibition of 100%. Also, the inhibition entry in assay [11] is “Active”.

Take `O=c1ccc(NS(=O)(=O)c2cccc(S(=O)(=O)F)c2)c[nH]1`: in assay [12], the inhibition turned out to be 100%. In addition, the inhibition result in assay [13] and in [14] was “Active” throughout.

With `N#CN1CC[C@@H](C(=O)Nc2nc3c(s2)CN(C(=O)CN=[N+]=[N-])CC3)C1`, the inhibition was 100% in assay [15], 100% in assay [11] and “Dde” in assay [18]. Moreover, the inhibition result in [16] and in [17] was “Active” throughout.

Take `CC1=CC(C)=[N+]2C1=C(CCCCc1cn(CC(=O)N3CCc4nc(NC(=O)[C@@H]5CCN(C#N)C5)sc4C3)nn1)c1c(C)cc(C)n1[B-]2(F)F`: the outcome in assay [19] and in assay [20] was Active.

`O=C(O)c1csc(C(=O)CCl)c1`: the inhibition entry in [13] and in assay [14] was “Active” throughout.

In the case of `CCC(C)c1ccc(NC(=O)CCl)cc1` (stereo not drawn), the inhibition entry in [13] and in assay [14] was “Active” each time.
